In ChEMBL document CHEMBL3769384, “Discovery of Tetrahydropyrazolopyridine as Sphingosine 1-Phosphate Receptor 3 (S1P3)-Sparing S1P1 Agonists Active at Low Oral Doses” (J Med Chem, 2016):
Calls of active or inactive are those of the source. The calls are words filed in the database; no cut-off is given here.

Experiments:
[1] = molecular target: T1, Sphingosine 1-phosphate receptor 1 (Homo sapiens, UniProt P21453); test: Agonist activity at human S1P1 receptor expressed in RH7777 cells by [35S]GTP-gammaS accumulation assay; format: cell-based
Method in brief: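 RH7777 S1P1 membranes (1.5 µg/well) precoupled 30 min on ice to WGA SPA beads in 20 mM HEPES, 10 mM MgCl2, 100 mM NaCl, pH 7.4, with 10 µM GDP and 90 µg/mL saponin (final). 0.5 nM [35S]GTPγS final added to compound; plates read immediately by scintillation proximity.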

[2] = molecular target: T1, Sphingosine 1-phosphate receptor 1; test: Agonist activity at human S1P1 receptor expressed in CHO-K1 EDG1 cells by beta-arrestin recruitment assay; format: cell-based
Method in brief: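 CHO-K1 cells stably expressing beta-arrestin 2 and S1P1 fused to complementing beta-galactosidase fragments; grown to 80% confluency, harvested enzyme-free, resuspended in HEPES/BSA assay buffer pH 7.4. Cells at 1x10^4/well added to compound in DMSO, 90 min at 37°C/5% CO2, then 15 min at room temperature; chemiluminescent detection mix 60 min at room temperature, luminescence read.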

[3] = Lipophilicity, log D of the compound at pH 7.4 by chromatography; format: physicochemical; details: buffer
[4] = molecular target: Sphingosine 1-phosphate receptor 3 (Homo sapiens, UniProt Q99500); test: Agonist activity at human S1P3 receptor expressed in RBL cells by [35S]GTP-gammaS accumulation assay; format: cell-based
Method in brief: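 Sucrose-gradient-purified RBL S1P3 membranes (0.44 µg/well) precoupled 30 min on ice to WGA SPA beads with 2 µg/well saponin in HEPES/MgCl2/NaCl buffer pH 7.4. 5 µM GDP final and 0.3 nM [35S]GTPγS final added, then dispensed onto compound in DMSO. Read by scintillation proximity after 3 h at room temperature.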

[5] = system: Rattus norvegicus; test: Lymphopenia activity in Lewis rat at 1 mg/kg, po measured after 2 to 4 hrs; format: functional, organism-based
[6] = system: Rattus norvegicus; test: Lymphopenia activity in Lewis rat at 1 mg/kg, po measured at 8 hrs; format: functional, organism-based
[7] = system: Rattus norvegicus; test: Lymphopenia activity in Lewis rat at 1 mg/kg, po measured after 24 hrs; format: functional, organism-based
[8] = molecular target: Sphingosine 1-phosphate receptor 5 (Homo sapiens, UniProt Q9H228); test: Agonist activity at human S1P5 receptor expressed in CHO-K1 cells by aequorin calcium accumulation assay; format: functional, cell-based
Method in brief: (§1)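 CHO-K1 aequorin lines revived in DMEM F12 with 10% charcoal-stripped FBS, recovered 30 min at 37°C, then loaded 18-24 h at room temperature in the dark with 5 µM coelenterazine at 2.5x10^6 cells/mL. Cells were added at 1x10^5/well to compound, and flash luminescence was recorded immediately.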

[9] = molecular target: T2, Sphingosine 1-phosphate receptor 4 (Homo sapiens) (UniProt O95977); test: Agonist activity at human S1P4 receptor expressed in CHO-K1 cells by aequorin calcium accumulation assay; format: functional, cell-based; method in brief: as §1
T2 sequence (whole entry): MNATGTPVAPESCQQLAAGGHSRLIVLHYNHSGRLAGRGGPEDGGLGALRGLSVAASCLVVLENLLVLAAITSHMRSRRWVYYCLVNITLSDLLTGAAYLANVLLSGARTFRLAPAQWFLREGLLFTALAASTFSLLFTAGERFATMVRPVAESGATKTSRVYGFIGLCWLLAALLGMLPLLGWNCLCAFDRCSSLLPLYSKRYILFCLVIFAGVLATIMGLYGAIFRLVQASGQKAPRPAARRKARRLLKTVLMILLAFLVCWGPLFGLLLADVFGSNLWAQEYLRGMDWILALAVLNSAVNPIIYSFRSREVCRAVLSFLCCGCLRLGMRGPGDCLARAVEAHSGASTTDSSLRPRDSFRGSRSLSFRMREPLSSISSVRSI

[10] = system: Rattus norvegicus; test: Lymphopenia activity in Lewis rat at 0.3 mg/kg, po measured after 24 hrs; format: functional, organism-based
Method in brief: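 Male Lewis rats (300-350 g) bled by venepuncture the day before dosing. Compound given orally at 0.1-3 mg/kg, or vehicle (1% methylcellulose, 4 mL/kg). Blood taken 0.25-54 h post-dose and lymphocytes counted on an automatic haematology analyser.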

[11] = molecular target: Sphingosine 1-phosphate receptor 2 (Homo sapiens, UniProt O95136); test: Agonist activity at human S1P2 receptor expressed in Saccharomyces cerevisiae after 24 hrs by reporter gene assay
Method in brief: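 S. cerevisiae with integrated S1P2 under the GPD promoter, seeded at 0.02 OD600 in histidine-free minimal medium with 5 mM 3-aminotriazole and 100 µM fluorescein-di-(β-D-glucopyranoside). Agonist-driven growth was read as fluorescein fluorescence (ex 485/em 535 nm) after 24 h at 30°C.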

[12] = molecular target: T1, Sphingosine 1-phosphate receptor 1; test: Agonist activity at human S1P1 receptor by receptor internalisation assay

T1 sequence (P21453 whole entry): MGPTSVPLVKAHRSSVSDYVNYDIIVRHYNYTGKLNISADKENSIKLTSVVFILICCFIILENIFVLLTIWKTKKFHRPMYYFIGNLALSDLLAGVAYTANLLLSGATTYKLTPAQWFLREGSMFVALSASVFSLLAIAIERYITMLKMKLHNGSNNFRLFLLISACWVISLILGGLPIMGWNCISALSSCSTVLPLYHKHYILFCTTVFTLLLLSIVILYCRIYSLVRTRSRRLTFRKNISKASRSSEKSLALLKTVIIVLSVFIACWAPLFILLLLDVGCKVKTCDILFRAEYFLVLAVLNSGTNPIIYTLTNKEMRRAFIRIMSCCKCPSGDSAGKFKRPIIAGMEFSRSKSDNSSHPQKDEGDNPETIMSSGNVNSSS
Sphingosine 1-phosphate receptor 3, sequence (Q99500 whole entry): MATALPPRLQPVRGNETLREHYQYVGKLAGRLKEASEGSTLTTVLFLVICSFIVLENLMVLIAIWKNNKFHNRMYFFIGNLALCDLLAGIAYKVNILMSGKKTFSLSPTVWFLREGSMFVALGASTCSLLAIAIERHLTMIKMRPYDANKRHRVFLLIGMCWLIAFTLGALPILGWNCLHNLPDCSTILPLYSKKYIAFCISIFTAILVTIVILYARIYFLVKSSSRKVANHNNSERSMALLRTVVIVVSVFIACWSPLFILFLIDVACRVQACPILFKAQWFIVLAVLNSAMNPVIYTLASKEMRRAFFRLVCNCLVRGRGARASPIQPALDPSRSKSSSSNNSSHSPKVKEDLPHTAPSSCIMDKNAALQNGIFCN
Sphingosine 1-phosphate receptor 2, sequence (O95136 whole entry): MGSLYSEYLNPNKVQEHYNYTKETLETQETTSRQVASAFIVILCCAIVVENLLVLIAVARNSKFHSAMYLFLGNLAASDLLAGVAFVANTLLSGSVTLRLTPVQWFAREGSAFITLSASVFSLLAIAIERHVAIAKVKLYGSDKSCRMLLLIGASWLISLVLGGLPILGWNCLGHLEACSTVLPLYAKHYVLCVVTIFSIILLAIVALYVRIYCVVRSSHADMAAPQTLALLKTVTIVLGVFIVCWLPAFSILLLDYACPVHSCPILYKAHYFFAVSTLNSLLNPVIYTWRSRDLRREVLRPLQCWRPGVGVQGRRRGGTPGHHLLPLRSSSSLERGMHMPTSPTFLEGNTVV
Sphingosine 1-phosphate receptor 5, sequence (Q9H228 whole entry): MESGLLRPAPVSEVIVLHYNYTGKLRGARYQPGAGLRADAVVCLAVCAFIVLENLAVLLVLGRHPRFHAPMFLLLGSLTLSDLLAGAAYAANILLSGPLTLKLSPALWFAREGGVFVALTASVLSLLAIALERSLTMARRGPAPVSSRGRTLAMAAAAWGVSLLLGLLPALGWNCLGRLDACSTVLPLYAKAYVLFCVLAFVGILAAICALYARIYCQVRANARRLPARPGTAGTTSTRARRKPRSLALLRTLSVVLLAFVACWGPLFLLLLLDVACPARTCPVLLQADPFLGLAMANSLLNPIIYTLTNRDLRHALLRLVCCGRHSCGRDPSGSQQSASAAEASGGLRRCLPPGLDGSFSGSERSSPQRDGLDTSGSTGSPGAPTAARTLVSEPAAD

Row | Structure (SMILES) | EC50 [1] [nM] | EC50 [2] [nM] | chromatographic logD [3] | EC50 [4] [nM] | further results
1 | CC(C)Oc1ccc(-c2nnc(N3CCNCC3)s2)cc1Cl | 6310 | – | – | – | –
2 | Cc1nn(-c2nnc(-c3ccc(OC(C)C)c(Cl)c3)s2)c(C)c1CCC(=O)O | 39.8 | 20 | 4.3 | > 31600 | –
3 | CC(C)Oc1ccc(-c2nnc(Nc3ccc(CC(=O)O)cc3)s2)cc1Cl | 1260 | – | – | – | –
4 | Cc1[nH]ncc1-c1nnc(-c2ccc(OC(C)C)c(Cl)c2)s1 | 126 | – | 5.45 | > 31600 | –
5 | Cc1c2c(nn1-c1nnc(-c3ccc(OC(C)C)c(C#N)c3)s1)CNCC2 | – | 158 | 4.23 | > 31600 | –
6 | Cc1c2c(nn1-c1nnc(-c3ccc(OC(C)C)c(C#N)c3)s1)CCN(CCC(=O)O)C2 | 15.8 | 3.16 | 2.76 | > 31600 | Activity [5]: Active; Activity [6]: Active
7 | Cc1c(-c2noc(-c3ccc(OC(C)C)c(C#N)c3)n2)ccc2c1CCN(CCC(=O)O)C2 | 31.6 | 5.01 | 3.41 | > 39800 | –
8 | CC(C)Oc1ccc(-c2nnc(-n3cncn3)s2)cc1Cl | 501 | – | 6.18 | > 31600 | –
9 | CC(C)Oc1ccc(-c2nnc(-n3ncc4c3CCN(CCC(=O)O)C4)s2)cc1Cl | 126 | 50.1 | 3.54 | 20000 | Activity [5]: inactive
10 | CC(C)Oc1ccc(-c2nnc(-c3ccnn3C)s2)cc1Cl | 251 | – | 7.04 | > 31600 | –
11 | CC(C)Oc1ccc(-c2nnc(-n3ncc4c3CCNC4)s2)cc1Cl | 398 | 794 | 4.87 | > 31600 | –
12 | CCCCCCCCc1ccc(CCC(N)(CO)CO)cc1 | – | – | – | – | Activity [5]: Active
13 | CC(C)Oc1ccc(-c2nnc(-n3cc4c(n3)CCN(CCCC(=O)O)C4)s2)cc1C#N | – | 6.31 | 2.87 | > 31600 | –
14 | CC(C)Oc1ccc(-c2nnc(-c3cnn(CCN4CCOCC4)c3)s2)cc1Cl | 10000 | – | 5.59 | > 31600 | –
15 | Cc1c(-c2nnc(-c3ccc(OC(C)C)c(Cl)c3)s2)cnn1CCC(=O)O | 2510 | – | 3.16 | > 31600 | –
16 | CC(C)Oc1ccc(-c2nnc(N3CCOc4c(CCC(=O)O)cccc43)s2)cc1Cl | 251 | – | – | – | –
17 | CC(C)Oc1ccc(-c2nnc(-n3cc4c(n3)CCN(CCC(=O)O)C4)s2)cc1C#N | 50.1 | 5.01 | 2.58 | > 31600 | Activity [5]: Active; Activity [6]: Active
18 | CC(C)Oc1ccc(-c2nnc(-n3cc4c(n3)CCN(CCC(=O)O)C4)s2)cc1Cl | 12.6 | 3.98 | 3.26 | > 31600 | Activity [5]: Active; Activity [7]: inactive
19 | CC(C)Oc1ccc(-c2nnc(NC3CCN(CC(=O)O)CC3)s2)cc1Cl | 2510 | – | – | – | –

Row | Structure (SMILES) | EC50 [1] [nM] | EC50 [2] [nM] | chromatographic logD [3] | EC50 [4] [nM] | further results
20 | CC(C)Oc1ccc(-c2nnc(N3CCC(N4CCCC(C(=O)O)C4)CC3)s2)cc1Cl (centres undefined) | 3980 | – | – | – | –
21 | Cc1c2c(nn1-c1nnc(-c3ccc(OC(C)C)c(C#N)c3)s1)CCN(CC(=O)O)C2 | – | 100 | 2.88 | > 31600 | –
22 | CC(C)Oc1ccc(-c2nnc(-c3cncn3C)s2)cc1Cl | 63.1 | – | 5.7 | > 31600 | –
23 | CC(C)Oc1ccc(-c2nnc(NC3=CCNCC3)s2)cc1Cl | 1580 | – | – | – | –
24 | Cc1c2c(nn1-c1nnc(-c3ccc(OC(C)C)c(Cl)c3)s1)CCNC2 | 126 | 158 | 5.32 | > 31600 | –
25 | CC(C)Oc1ccc(-c2nnc(-n3cc4c(n3)CCNC4)s2)cc1C#N | 501 | 126 | 3.37 | > 31600 | –
26 | CC(C)Oc1ccc(-c2nnc(-c3cnn(CC(=O)O)c3)s2)cc1Cl | 25100 | – | 2.82 | > 31600 | –
27 | Cc1nn(-c2nnc(-c3ccc(OC(C)C)c(Cl)c3)s2)c(C)c1CC(=O)O | 1000 | 1580 | 3.62 | > 31600 | –
28 | Cc1c2c(nn1-c1nnc(-c3ccc(OC(C)C)c(Cl)c3)s1)CCN(CCC(=O)O)C2 | – | – | – | – | Emax [8]: 63%; Emax [2]: 83%; Emax [9]: 7%; Activity [10]: Active; Activity [5]: Active; Activity [7]: Active; Emax [11]: 0%; Emax [12]: 109%
29 | CC(C)Oc1ccc(-c2nnc(NCCNCCC(=O)O)s2)cc1Cl | > 31600 | – | – | – | –
30 | CC(C)Oc1ccc(-c2nnc(-c3ccno3)s2)cc1Cl | 1000 | – | 6.93 | > 31600 | –
31 | CC(C)Oc1ccc(-c2nnc(-n3cc4c(n3)CCN(CCCC(=O)O)C4)s2)cc1Cl | 12.6 | 5.01 | 3.56 | > 31600 | –
32 | CC(C)Oc1ccc(-c2nnc(N3CCc4cc(CCC(=O)O)ccc43)s2)cc1Cl | 100 | – | – | – | –
33 | Cc1c2c(nn1-c1nnc(-c3ccc(OC(C)C)c(C#N)c3)s1)CCNC2 | 100 | 63.1 | 3.73 | > 31600 | –
34 | CC(C)Oc1ccc(-c2nnc(-c3ccccc3)s2)cc1Cl | 251 | – | 8.65 | 20000 | –
35 | CC(C)Oc1ccc(-c2nnc(-n3cc4c(n3)CCNC4)s2)cc1Cl | 631 | 631 | 4.44 | > 31600 | –
36 | CC(C)Oc1ccc(-c2nnc(-c3cn[nH]c3)s2)cc1Cl | 631 | – | 5 | > 31600 | –
37 | CC(C)Oc1ccc(-c2nnc(NCCN)s2)cc1Cl | > 31600 | – | – | – | –
38 | Cc1nc(C)c(-c2nnc(-c3ccc(OC(C)C)c(Cl)c3)s2)s1 | 251 | – | 7.76 | > 31600 | –
